Measurements: ChEMBL document CHEMBL3822360, “Synthesis of new thiazolo-celecoxib analogues as dual cyclooxygenase-2/15-lipoxygenase inhibitors: Determination of regio-specific different pyrazole cyclization by 2D NMR” (Eur J Med Chem, 2016)
pIC50: −log10 of the molar value.

Columns and labels:
[1] = molecular target: T1, Prostaglandin G/H synthase 1 (Ovis aries, UniProt P05979); assay: Inhibition of ovine COX-1 assessed as reduction in PGF2-alpha formation using arachidonic acid as substrate by enzyme immunoassay
T1 sequence (P05979 whole entry): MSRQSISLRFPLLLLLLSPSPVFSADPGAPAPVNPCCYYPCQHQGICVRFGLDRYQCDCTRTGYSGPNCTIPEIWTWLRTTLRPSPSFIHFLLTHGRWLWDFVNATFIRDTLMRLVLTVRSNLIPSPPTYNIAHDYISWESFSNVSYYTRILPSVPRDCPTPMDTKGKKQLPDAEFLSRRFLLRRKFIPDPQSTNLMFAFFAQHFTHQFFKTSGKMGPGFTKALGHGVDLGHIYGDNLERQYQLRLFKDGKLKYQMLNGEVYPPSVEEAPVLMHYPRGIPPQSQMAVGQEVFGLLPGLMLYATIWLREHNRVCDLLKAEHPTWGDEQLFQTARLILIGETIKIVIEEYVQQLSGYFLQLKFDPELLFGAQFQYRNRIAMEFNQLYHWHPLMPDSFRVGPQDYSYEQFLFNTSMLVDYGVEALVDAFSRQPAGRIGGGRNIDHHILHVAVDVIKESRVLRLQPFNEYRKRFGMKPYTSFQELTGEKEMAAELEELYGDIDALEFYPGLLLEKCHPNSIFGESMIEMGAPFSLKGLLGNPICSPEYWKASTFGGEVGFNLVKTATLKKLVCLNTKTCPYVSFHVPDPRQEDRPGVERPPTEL

Rattus norvegicus [2] = assay: Ulcerogenicity in Wistar albino rat assessed as damage in gastric mucosa at 50 mg/kg, po qd for 3 days measured 1 hr post last dose; format: toxicity, organism-based; conditions: in vivo
Outline: (§1)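 Rats were fasted 18 h, then dosed orally once daily for 3 consecutive days. Compounds were given in DMSO; controls received 10% aqueous DMSO (v/v). Ulcer index is the sum of % ulcer incidence/10, mean number of ulcers per stomach and mean ulcer severity. Values are mean ± SEM.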

[3] = Inhibition of soybean 15-LOX using arachidonic acid as substrate by enzyme immunoassay; parameters: species or system Glycine max
Outline: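 Soybean 15-LOX inhibition was measured with an EIA kit following the manufacturer's instructions, in 0.1 M Tris-HCl buffer, pH 7.4. Compounds were dissolved in minimal DMSO and diluted to final concentrations of 0.001–10 μM, including 1, 5 and 10 μM. IC50 (μM) is the mean of two determinations.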

Rattus norvegicus [4] = assay: Anti-inflammatory activity in Wistar albino rat assessed as inhibition of carrageenan-induced paw edema at 50 mg/kg, po measured after 2 hrs relative to control; format: functional
Outline: (§2)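 Adult male Wistar albino rats (100–150 g) were housed under a 12 h light cycle at 27 ± 2 °C with food and water. Paw edema was induced with carrageenan after oral dosing. […] Values are mean ± SEM, n = 5.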

Rattus norvegicus [5] = assay: Anti-inflammatory activity in Wistar albino rat assessed as inhibition of carrageenan-induced paw edema at 50 mg/kg, po measured after 4 hrs relative to control; format: functional; outline: as §2
Rattus norvegicus [6] = assay: Anti-inflammatory activity against Wistar albino rat model of carrageenan-induced paw edema assessed as reduction in paw thickness at 15 mg/kg, po measured after 2 hrs relative to control; format: functional; outline: as §2
Rattus norvegicus [7] = assay: Anti-inflammatory activity in Wistar albino rat assessed as inhibition of carrageenan-induced paw edema 15 mg/kg, po measured after 4 hrs relative to control; format: functional; outline: as §2
Rattus norvegicus [8] = assay: Ulcerogenicity in Wistar albino rat assessed as damage in gastric mucosa at 30.9 umol/kg, po qd for 3 days measured 1 hr post last dose; format: toxicity, organism-based; conditions: in vivo; outline: as §1

Row | SMILES | pIC50 [1] | pIC50 [3] | UI (Rattus norvegicus [2]) | inhibition in vivo at 50 mg/kg (Rattus norvegicus [4]) | inhibition in vivo at 50 mg/kg (Rattus norvegicus [5]) | inhibition in vivo at 15 mg/kg (Rattus norvegicus [6]) | inhibition (INH) (Rattus norvegicus [7]) | UI (Rattus norvegicus [8])
1 | Cc1nc(-c2ccccc2)sc1-c1ccnn1-c1ccc(S(=O)(=O)/N=C/N(C)C)cc1 | 5.06 | 5.11 | 2.93 | 53.2% | 51.6% | – | – | –
2 | Cc1nc(-c2ccccc2)sc1-c1cc(C(F)(F)F)nn1-c1ccc(S(C)(=O)=O)cc1 | 5.32 | 5.40 | 2.78 | 53.2% | 51.6% | – | – | –
3 | COc1ccc([C@@H]2CC(c3sc(-c4ccccc4)nc3C)=NN2c2ccc(S(C)(=O)=O)cc2)cc1 | 5.24 | 5.33 | 3.83 | 27.5% | 28.1% | – | – | –
4 | Cc1ccc(-c2cc(C(F)(F)F)nn2-c2ccc(S(N)(=O)=O)cc2)cc1 [CELECOXIB] | – | – | – | – | – | 59.7% | 65.63% | 2.9
5 | Cc1ccc(Cl)c(Nc2ccccc2C(=O)O)c1Cl [MECLOFENAMATE SODIUM] | – | 5.25 | – | – | – | – | – | –

Now from value to molecule, other results behind:

Row | pIC50 [1] | pIC50 [3] | SMILES | UI (Rattus norvegicus [2]) | inhibition in vivo at 50 mg/kg (Rattus norvegicus [4]) | inhibition in vivo at 50 mg/kg (Rattus norvegicus [5]) | inhibition in vivo at 15 mg/kg (Rattus norvegicus [6]) | inhibition (INH) (Rattus norvegicus [7]) | UI (Rattus norvegicus [8])
6 | 5.07 | 5.13 | COc1ccc(/C=C/C(=O)c2sc(-c3ccccc3)nc2C)cc1 | 4.08 | 43.8% | 46.9% | – | – | –
7 | 5.01 | 5.07 | C/C(=N\Nc1ccc(S(N)(=O)=O)cc1)c1sc(-c2ccccc2)nc1C | 2.65 | 33.9% | 37.1% | – | – | –
8 | 5.27 | 5.20 | C/C(=N\Nc1ccc(S(C)(=O)=O)cc1)c1sc(-c2ccccc2)nc1C | 3.87 | 27.4% | 28.1% | – | – | –
9 | 5.01 | 5.06 | Cc1nc(-c2ccccc2)sc1-c1ccnn1-c1ccc(S(N)(=O)=O)cc1 | 2.48 | 54.8% | 54.7% | – | – | –
10 | 5.20 | 5.27 | Cc1nc(-c2ccccc2)sc1-c1cc(C(F)(F)F)nn1-c1ccc(S(N)(=O)=O)cc1 | 2.67 | 53.2% | 57.8% | – | – | –
11 | 5.17 | 5.23 | COc1ccc([C@@H]2CC(c3sc(-c4ccccc4)nc3C)=NN2c2ccc(S(N)(=O)=O)cc2)cc1 | 3.79 | 37.1% | 42.2% | – | – | –
12 | 4.99 | 5.13 | Cc1nc(-c2ccccc2)sc1-c1ccnn1-c1ccc(S(C)(=O)=O)cc1 | 4.35 | 46.8% | 48.4% | – | – | –
